Source: PubChem (Sanford-Burnham Center for Chemical Genomics)
SENP8 block-1: SENP8 protease inhibition. purified SENP8, Z-RLRGG-aminoluciferin cleavage, luminescence. inhibition, % at 10 µM. actives 1.2% (n = 330,000). AID 2540; in the data active = inhibition above about 50%
SENP8 block-2: inhibitors of human SENP8 protease. recombinant SENP8, Nedd8 substrate fluorescence. inhibition, % at 20 µM. actives 0.64% (n = 360,000); in the data active = inhibition mostly above about 40%, no sharp cut-off; inactive = mostly below about 27%
SENP6 inh: inhibitors of human SENP6 protease; Q9GZR1; Recombinant SENP6 catalytic domain, aminoluciferin luminescence; inhibition, % at 10 µM; actives 1.8% (n = 330,000); AID 2599;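 active = inhibition above about 50% at the single tested dose, limit read from the data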;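 note: plate controls were DMSO wells with enzyme for no effect and DMSO wells lacking enzyme for full effect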
UBC13 inh: inhibitors of human UBC13 polyubiquitin chain formation | actives 0.47% (n = 330,000) | AID 485273 | inhibition, % at 20 µM | TR-FRET; in the data active = inhibition above about 45%, passing the limit was not always enough
Apaf-1 inh: human Apaf-1 inhibition; inhibition, % at 20 µM; O14727; reconstituted apoptosome caspase-3 activity, DEVD-Rh110 fluorescence; actives 0.71% (n = 330,000); active = inhibition of at least 40% at 20 µM;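 note: plate controls were DMSO wells for no effect and DEVD-CHO caspase inhibitor wells for full effect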
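System: Apoptosome proteins | Medium: Hepes pH 7.5 with detergent and BSA | Also added: Cytochrome c trigger plus (Z-DEVD)2-Rh110 caspase-3 substrate | Incubation: 30 min compound preincubation, 50 min activation, room temperature | Detection: Rhodamine 110 fluorescence at Ex 480/Em 540 nm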
SENP7 inh: SENP7 protease inhibition. recombinant SENP7, Z-RLRGG-aminoluciferin luminescence, 40 min. inhibition, % at 5 µM. actives 1.5% (n = 330,000). Q9BQF6;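 active = inhibition above about 50% at the single test dose, limit read from the data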;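 note: plate controls were DMSO with enzyme for no effect and no enzyme buffer wells for full effect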
Target sequence (Q9BQF6 706-1050 limits assumed): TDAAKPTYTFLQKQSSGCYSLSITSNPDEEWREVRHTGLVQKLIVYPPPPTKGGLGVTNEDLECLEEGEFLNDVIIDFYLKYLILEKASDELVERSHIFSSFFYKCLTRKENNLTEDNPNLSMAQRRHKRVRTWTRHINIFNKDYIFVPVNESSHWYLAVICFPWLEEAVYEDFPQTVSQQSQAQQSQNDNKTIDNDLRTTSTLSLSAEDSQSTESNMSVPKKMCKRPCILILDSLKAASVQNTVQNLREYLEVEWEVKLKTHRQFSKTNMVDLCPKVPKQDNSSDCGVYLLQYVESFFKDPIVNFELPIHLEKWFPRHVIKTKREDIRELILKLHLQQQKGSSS
SENP8 confirm: confirmation of human SENP8 protease inhibitors | shares compounds with SENP7 inh | AID 488912 | inhibition, % at 12.5 µM | actives 40% (n = 6,200) | Recombinant SENP8, Z-RLRGG-aminoluciferin luminescence, 60 min;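 active = mean inhibition across replicates above about 50%, limit read from the data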
SENP6 conf: confirmation of human SENP6 protease inhibitors | shares compounds with SENP7 inh | recombinant SENP6, Z-RLRGG-aminoluciferin luminescence | inhibition, % at 12.5 µM | actives 58% (n = 6,200) | AID 488915
SENP7 conf: human SENP7 inhibition, confirmed | actives 69% (n = 6,200) | recombinant SENP7, Z-RLRGG-aminoluciferin luminescence, 40 min | shares compounds with SENP7 inh | inhibition, % at 12.5 µM
Casp3 select: inhibits human caspase-3 in SENP selectivity test. shares compounds with SENP7 inh. purified caspase-3, Z-DEVD-aminoluciferin luminescence, 60 min. inhibition, % at 12.5 µM. actives 60% (n = 6,200). AID 488918;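 active = mean inhibition above about 50%, limit read from the data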;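 note: plate controls were enzyme with DMSO for no effect and wells without caspase-3 for full effect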
SENP luc ctr: counter-screen for SENP inhibitors: luminescence interference. shares compounds with SENP7 inh. AID 488919. Pre-incubated SENP8/Z-RLRGG-aminoluciferin, luciferase luminescence interference. inhibition, % at 12.5 µM. actives 39% (n = 6,200);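 active = mean inhibition above about 50% when retested at one dose, limit read from the data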;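 note: plate controls were DMSO wells with completed reaction for no effect and substrate without enzyme for full effect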
Numbers without * were called inactive; . = no result shown. Most compounds without a hit are left out; they make up all but 3% or so of the library.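 Rule for the calls, unless noted: active = mean inhibition above about 50% in the one-dose retest (limit read from the data); inactive = the rest.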

SMILES	SENP8 block-1	SENP8 block-2	SENP6 inh	UBC13 inh	Apaf-1 inh	SENP7 inh	SENP8 confirm	SENP6 conf	SENP7 conf	Casp3 select	SENP luc ctr
Nc1cnc(Br)cc1Br	-5	22	-21	11	-6	0	.	.	.	.	.
CCOC(=O)Cc1ccc2sc(-c3ccccc3)nc2c1	95*	3	97*	-2	6	99*	98*	99*	102*	97*	92*
C=CCn1c(=O)c(C(=O)Nc2ccccc2C(=O)OCC)c(O)c2ccccc21	-3	-144	-11	24	2	0	.	.	.	.	.
Cc1nnc(SCC(=O)Nc2ccccc2F)n1-c1ccc(F)cc1	1	4	9	4	6	4	.	.	.	.	.
Nc1ccc(C#Cc2ccc3sc4ccccc4c(=O)c3c2)cc1	2	-35	38	13	20	11	.	.	.	.	.
O=C(O)c1ccc(COc2c(F)c(F)cc(F)c2F)cc1	41	9	80*	-4	5	48	66*	67*	90*	90*	79*
Cc1cc2ncc(-c3ccccc3)nc2cc1C	95*	-6	95*	-16	9	97*	97*	99*	102*	96*	92*
C#CCN1C=CC(=O)[C@@H](O)[C@H]1c1ccccc1Br	.	6	.	.	.	.	.	.	.	.	.
CCOC(=O)c1ccc(NC(=O)N2CCc3ccccc32)cc1	77*	17	91*	-2	5	96*	-13	81*	95*	76*	23
CC(=O)NN1C(=O)/C(=C\c2ccc(O)cc2)SC1=S	60*	16	69*	-104	-7	54*	63*	61*	85*	82*	74*
CC(C)(C)c1ccc(C(=O)O/N=C(\N)c2ccccc2)cc1	90*	10	93*	2	12	95*	96*	96*	102*	92*	39
O=C(O)c1ccc(CSc2nc3ccccc3o2)cc1	54*	13	75*	-3	5	30	66*	64*	86*	83*	70*
CC(C)c1ccc(-n2nc3ccc(N)cc3n2)cc1	73*	-420	88*	12	63*	29	1	88*	98*	56*	20
Cc1cc(N2CCN(C(=O)c3ccco3)CC2)c2ccccc2n1	-2	8	-25	-2	-6	-4	.	.	.	.	.
Nc1ccc(-c2nc3ccccc3s2)cn1	66*	-294	79*	8	-4	69*	75*	73*	91*	78*	48
CN1N=C2c3ccccc3CCC2C1c1ccc(Cl)cc1 (centres undefined)	59*	-195	31	10	-3	7	-5	-2	1	-1	-2
O=C(/C=C/c1ccc([N+](=O)[O-])cc1)Nc1cccnc1	33	23	71*	-2	3	58*	48	64*	92*	77*	32
CNc1nc(N2CCc3ccccc32)ncc1F	79*	-8	86*	3	-8	5	85*	86*	98*	83*	87*
COc1cccc(/C=N/Nc2ccc(C(=O)O)cc2)c1O	98*	-29	99*	-10	-18	99*	99*	100*	102*	98*	97*
O=C(O)c1ccccc1C(=O)N1CCN(Cc2ccc3c(c2)OCO3)CC1	7	8	7	4	7	7	.	.	.	.	.
COc1ccc(C(=O)O/N=C(\N)c2ccccc2)cc1	97*	23	97*	2	4	100*	99*	100*	103*	98*	98*
